{
  "source": "ChEMBL document CHEMBL3997808",
  "about": "(J Med Chem, 2017)",
  "key": {"[1]": {"biological_target": "T1, Receptor-interacting serine/threonine-protein kinase 1 (Homo sapiens) (UniProt Q13546)", "T1 sequence (whole entry)": "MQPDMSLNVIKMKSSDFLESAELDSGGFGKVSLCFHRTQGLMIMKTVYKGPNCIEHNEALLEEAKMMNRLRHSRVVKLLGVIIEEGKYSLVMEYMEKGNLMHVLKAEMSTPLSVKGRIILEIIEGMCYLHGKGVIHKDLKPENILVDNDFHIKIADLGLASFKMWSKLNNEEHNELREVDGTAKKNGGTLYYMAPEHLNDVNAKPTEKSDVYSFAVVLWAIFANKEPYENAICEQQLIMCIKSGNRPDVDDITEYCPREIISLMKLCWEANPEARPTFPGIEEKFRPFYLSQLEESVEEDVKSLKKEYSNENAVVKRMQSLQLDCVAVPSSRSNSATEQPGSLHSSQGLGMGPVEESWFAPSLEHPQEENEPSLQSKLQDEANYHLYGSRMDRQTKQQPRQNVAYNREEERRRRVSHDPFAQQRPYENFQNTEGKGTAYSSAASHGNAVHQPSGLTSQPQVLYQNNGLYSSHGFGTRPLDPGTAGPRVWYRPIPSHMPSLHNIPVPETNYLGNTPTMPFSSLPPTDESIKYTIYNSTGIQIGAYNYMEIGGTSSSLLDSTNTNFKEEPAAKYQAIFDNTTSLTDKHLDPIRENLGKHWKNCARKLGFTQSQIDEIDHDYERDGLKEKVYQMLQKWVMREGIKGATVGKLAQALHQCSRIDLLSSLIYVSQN"}, "Mus musculus [2]": {"tested_on": "Mus musculus", "assay": "Protection against TNF/zVAD-induced lethal shock in mouse assessed as reduction in body temperature loss at 3 mg/kg, po pretreated for 15 mins followed by TNF/zVAD-stimulation measured after 3 hrs relative to control", "format": "functional", "parameters": "scale not given: the % may be the effect or the level left"}, "[3]": {"assay": "(§1) Displacement of (14-(2-{[3-({2-{[4-(cyanomethyl)phenyl]amino}-6-[(5-cyclopropyl-1H-pyrazol-3-yl)-amino]-4-pyrimidinyl}amino)propyl]amino}-2-oxoethyl)-16,16,18,18-tetramethyl-6,7,7a,8a,9,10,16,18-octahydrobenzo[2'',3'']indolizino-[8'',7'':5',6']pyrano[3',2':3,4]pyrido[1,2-a]indol-5-ium-2-sulfonate from mini pig RIP1 (1 to 375 residues) expressed in baculovirus infected insect cells measured for 50 mins by fluorescence polarization assay", "parameters": "species or system Sus scrofa", "summary_of_the_method": "(§2)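 Competitive FP binding assay in which test compounds displace a fluorescently labeled ATP-competitive ligand from RIP1.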"}, "[4]": {"assay": "as §1, with “rabbit” for “mini pig”, “371” for “375”", "parameters": "species or system Oryctolagus cuniculus", "summary_of_the_method": "as §2"}, "[5]": {"assay": "as §1, with “monkey” for “mini pig”, “379” for “375”", "parameters": "species or system Macaca mulatta", "summary_of_the_method": "as §2"}, "Mus musculus [6]": {"tested_on": "Mus musculus", "assay": "In vivo inhibition of RIP1 in po dosed mouse model of TNF/zVAD-induced lethal shock assessed as plasma concentration required for reduction in body temperature loss pretreated for 15 mins followed by TNF-stimulation measured after 3 hrs", "format": "functional, organism-based"}, "Mus musculus [7]": {"tested_on": "Mus musculus", "assay": "In vivo inhibition of RIP1 in po dosed mouse model of TNF-induced lethal shock assessed as plasma concentration required for reduction in body temperature loss pretreated for 15 mins followed by TNF-stimulation measured after 6 hrs", "format": "functional, organism-based"}, "Mus musculus [8]": {"tested_on": "Mus musculus", "assay": "Protection against TNF-induced lethal shock in mouse assessed as reduction in body temperature loss at 50 mg/kg, po pretreated for 15 mins followed by TNF-stimulation measured after 6 hrs relative to control", "format": "functional", "parameters": "scale not given: the % may be the effect or the level left"}, "Mus musculus [9]": {"tested_on": "Mus musculus", "assay": "Protection against TNF-induced lethal shock in mouse assessed as reduction in body temperature loss at 3 mg/kg, po pretreated for 15 mins followed by TNF-stimulation measured after 6 hrs relative to control", "format": "functional", "parameters": "scale not given: the % may be the effect or the level left"}, "Mus musculus [10]": {"tested_on": "Mus musculus", "assay": "Protection against TNF/zVAD-induced lethal shock in mouse assessed as reduction in body temperature loss at 10 mg/kg, po pretreated for 15 mins followed by TNF/zVAD-stimulation measured after 3 hrs relative to control", "format": "functional", "parameters": "scale not given: the % may be the effect or the level left"}, "Mus musculus [11]": {"tested_on": "Mus musculus", "assay": "Protection against TNF/zVAD-induced lethal shock in mouse assessed as reduction in body temperature loss at 50 mg/kg, po pretreated for 15 mins followed by TNF/zVAD-stimulation measured after 3 hrs relative to control", "format": "functional", "parameters": "scale not given: the % may be the effect or the level left"}, "[12]": {"assay": "Inhibition of RIP1 in cynomolgus monkey whole blood assessed as reduction in TNFalpha/[…]/zVAD FMK/SMAC mimetic RMT 5265-IL-1beta production after 6 hrs by sandwich ELISA", "conditions": "Macaca fascicularis", "summary_of_the_method": "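Heparinized venous cynomolgus whole blood was stimulated with stocks of TNF (200 ng/mL), QVD-OPh or zVAD.fmk (400 μM) and RMT 5265 (20 μM), with stock values as printed. Compound was a 5-fold dilution series, top 5 μM, in RPMI/1% FBS/1% DMSO. Incubation was 6 h at 37 °C, 5% CO2, then PBS dilution and centrifugation. Supernatant IL-1β was read by sandwich ELISA.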"}, "[13]": {"assay": "as §1, with “dog” for “mini pig”, “373” for “375”", "parameters": "species or system Canis lupus familiaris", "summary_of_the_method": "as §2"}, "[14]": {"assay": "as §1, with “rat” for “mini pig”, “377” for “375”", "summary_of_the_method": "as §2"}, "Mus musculus [15]": {"tested_on": "Mus musculus", "assay": "Protection against TNF-induced lethal shock in mouse assessed as reduction in body temperature loss at 10 mg/kg, po pretreated for 15 mins followed by TNF-stimulation measured after 6 hrs relative to control", "format": "functional", "parameters": "scale not given: the % may be the effect or the level left"}},
  "data": [
    {"smiles": "CN1C(=O)[C@@H](NC(=O)c2n[nH]c(Cc3ccccc3)n2)COc2ccccc21", "note": "[GSK2982772]", "values": [
      {"measurement": "T1/2", "setting": "[1]", "result": 1.87, "unit": "h"},
      {"measurement": "Activity", "setting": "Mus musculus [2]", "result": 13, "unit": "%"},
      {"measurement": "IC50", "setting": "[3]", "result": "> 10000", "unit": "nM"},
      {"measurement": "IC50", "setting": "[4]", "result": 790, "unit": "nM"},
      {"measurement": "IC50", "setting": "[5]", "result": 20, "unit": "nM"},
      {"measurement": "IC50", "setting": "Mus musculus [6]", "result": 3200, "unit": "nM"},
      {"measurement": "IC50", "setting": "Mus musculus [7]", "result": 1000, "unit": "nM"},
      {"measurement": "Activity", "setting": "Mus musculus [8]", "result": 87, "unit": "%"},
      {"measurement": "Activity", "setting": "Mus musculus [9]", "result": 68, "unit": "%"},
      {"measurement": "Activity", "setting": "Mus musculus [10]", "result": 63, "unit": "%"},
      {"measurement": "Activity", "setting": "Mus musculus [11]", "result": 93, "unit": "%"},
      {"measurement": "IC50", "setting": "[12]", "result": 4, "unit": "nM"},
      {"measurement": "IC50", "setting": "[13]", "result": 5000, "unit": "nM"},
      {"measurement": "IC50", "setting": "[14]", "result": 2000, "unit": "nM"},
      {"measurement": "Activity", "setting": "Mus musculus [15]", "result": 80, "unit": "%"}
    ]}
  ]
}
